Assay results published in ChEMBL document CHEMBL1157979, “Chromone derivatives from the filamentous fungus Lachnum sp. BCC 2424” (J Nat Prod, 2006).
≈ marks a conversion by molar mass, not a printed value. Calls of active or inactive are those of the source. The rule behind the calls is not given here.

What was measured:
BC1 = assay: (§1) Cytotoxicity against human BC1 cells by MTT assay; assay type: functional, cell-based
KB = assay: Cytotoxicity against human KB cells by MTT assay; assay type: functional, cell-based
[1] = test system: Mycobacterium tuberculosis; assay: Antimicrobial activity against Mycobacterium tuberculosis H37Ra by Microplate Alamar blue assay; assay type: functional
Summary of the method: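 Whole-cell growth inhibition of M. tuberculosis H37Ra read by Microplate Alamar Blue Assay; value reported as minimum inhibitory concentration; isoniazid and kanamycin sulfate as reference drugs.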

Candida albicans = assay: Antifungal activity against Candida albicans by MTT assay; assay type: functional, organism-based
Summary of the method: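 Tested against Candida albicans strain ATCC 90028 with a modified colorimetric method that uses tetrazolium salt (MTT) reduction as the read-out.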

Plasmodium falciparum = assay: Antimalarial activity after 42 hrs against Plasmodium falciparum K1; conditions: K1, 42 h
[2] = as §1; assay type: functional, cell-based

Row | SMILES | Activity (BC1) | Activity (KB) | Activity [1] | Activity (Candida albicans) | MIC [1] [µg/mL] | also measured
1 | CC(=O)C[C@]1(O)C(=O)c2c(O)cc(CO)cc2O[C@@]1(C)[C@@H]1CCC(=O)O1 | inactive | inactive | inactive | inactive |  | 
2 | C[C@]1([C@@H]2CCC(=O)O2)CC(=O)c2c(O)cc(CO)cc2O1 | inactive | inactive | inactive | inactive |  | 
3 | Cc1cc(O)c2c(=O)c(O)c(C)oc2c1 | inactive | inactive | inactive | inactive |  | 
4 | C[C@H]1[C@@H](O)O[C@@H]2O[C@@]3(C)CC[C@H]4[C@H](C)CC[C@@H]1[C@@]24OO3 [ARTENIMOL] |  |  |  |  |  | IC50 (Plasmodium falciparum): 3.7 nM
5 | Cc1c2ccncc2c(C)c2c1[nH]c1ccccc12 [ELLIPTECINE] |  |  |  |  |  | IC50 [2]: 0.22 µg/mL (≈ 0.893 µM); IC50 (KB): 0.24 µg/mL (≈ 0.974 µM)
6 | NNC(=O)c1ccncc1 [ISONIAZID] |  |  |  |  | 0.05 (≈ 0.365 µM) | 
7 | NC[C@H]1O[C@H](O[C@H]2[C@H](O)[C@@H](O[C@H]3O[C@H](CO)[C@@H](O)[C@H](N)[C@H]3O)[C@H](N)C[C@@H]2N)[C@H](O)[C@@H](O)[C@@H]1O.O=S(=O)(O)O [KANAMYCIN SULFATE] |  |  |  |  | 2.5 | 
8 | Cc1oc2cc(CO)cc(O)c2c(=O)c1O [LACHNONE B] | inactive | inactive |  | inactive | 200 (≈ 900 µM) | 
9 | C[C@@]1([C@@H]2CCC(=O)O2)Oc2cc(CO)cc(O)c2C(=O)[C@H]1O [LACHNONE D] | inactive | inactive |  | inactive | 200 (≈ 649 µM) | 
